Tests used:
CEM cells [1] = assay: Mitochondrial membrane potential; assay type: cell-based, human
Outline: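 CEM cells grown in RPMI with 10% heat-inactivated FBS at 37 °C, 5% CO2, then given 1 µM final test compound for 6 and 8 h. Stained with JC-1 (MitoProbe) per kit protocol: red aggregates mean polarized mitochondria, green monomers mean depolarized. Green cells scored by flow cytometry, about 10,000 events per sample. Controls were 50 µM CCCP, 1% v/v DMSO and untreated cells. Triplicates, mean ± standard deviation; two-tailed paired t-test.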

caspase-3 = assay: Live-cell detection of intracellular caspase-3 activation; assay type: cell-based, human; conditions: CEM cells, 1 µM, 8 h
Outline: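 CEM cells in RPMI with 10% heat-inactivated FBS and penicillin/streptomycin, 37 °C, 5% CO2, seeded at 50,000 per well. Exposed to 1 µM test compound (DMSO dilutions) for 8 h, then labelled with fluorogenic NucView 488 caspase-3/7 live-cell substrate. Green-positive cells counted by flow cytometry, about 10,000 events per sample. Controls were 50 µM CCCP, 1% v/v DMSO and untreated cells. Mean ± standard deviation; two-tailed paired t-test.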

CEM cells [2] = assay: Annexin V/PI apoptosis/necrosis assay; assay type: cell-based, human; conditions: 72 h
Outline: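 CEM cells in RPMI/10% heat-inactivated FBS, 50,000 per well, rested 1 h, then dosed from DMSO dilutions; 72 h, 37 °C, 5% CO2. Collected on ice, annexin V-FITC/PI in binding buffer 15 min on ice, dark; ~10,000 events by flow. Apoptotic = early+late annexin-positive; PI-only = necrotic. Controls: untreated, 1% DMSO, 1 mM H2O2. Four wells; three independent experiments.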

[3] = Solubility observation in cell culture medium; assay type: physicochemical; conditions: cell culture medium (aqueous environment)

Structure (SMILES): N#CC(C#N)=NNc1cccc(Cl)c1 [CCCP, carbonyl cyanide 3-chlorophenylhydrazone, reference compound]
- mitochondrial depolarization (JC-1 green signal) (CEM cells [1]; 50 µM, positive control): strongly induced mitochondrial depolarization

Structure (SMILES): CCCCCCCCCCCC(=O)c1cc(O)c2ccccc2c1O [Compound 3, 2-Dodecanoyl-1,4-naphthohydroquinone]
- caspase-3 activation (caspase-3): has a tendency to induce cytotoxicity via caspase-3 activation
- apoptosis (annexin V-FITC positive cells, early + late) (CEM cells [2]; 10 µM): 95.35%
- mode of cell death (apoptosis vs necrosis) (CEM cells [2]; 10 µM): preferentially induce cell death via apoptosis
- mitochondrial depolarization (JC-1 green signal) (CEM cells [1]; 1 µM, 6 and 8 h): induced a significant increase in mitochondrial depolarization from 6 to 8 h

Structure (SMILES): CCC(=O)c1cc(O)c2ccccc2c1O [Compound 4, 2-Propanoyl-1,4-naphthohydroquinone]
- solubility in cell culture medium [3]: generated insoluble crystals when added to the cell culture medium

Structure (SMILES): C/C=C/C(=O)c1cc(O)c2ccccc2c1O [Compound 7, 2-Crotonyl-1,4-naphthohydroquinone]
- apoptosis (annexin V-FITC positive cells, early + late) (CEM cells [2]; 50 µM): 1.7%
- mode of cell death (apoptosis vs necrosis) (CEM cells [2]; 50 µM): elicited a substantial amount of necrosis instead of apoptosis

From article PMC4215946 (Bioorganic & medicinal chemistry, 2013)
